{"source": "ChEMBL document CHEMBL4330143", "about": "“Maximizing ER-α Degradation Maximizes Activity in a Tamoxifen-Resistant Breast Cancer Model: Identification of GDC-0927” (ACS Med Chem Lett, 2019)", "key": {"[1]": {"biological_target": "T1, Estrogen receptor (Homo sapiens, UniProt P03372)", "T1 sequence (P03372 whole entry)": "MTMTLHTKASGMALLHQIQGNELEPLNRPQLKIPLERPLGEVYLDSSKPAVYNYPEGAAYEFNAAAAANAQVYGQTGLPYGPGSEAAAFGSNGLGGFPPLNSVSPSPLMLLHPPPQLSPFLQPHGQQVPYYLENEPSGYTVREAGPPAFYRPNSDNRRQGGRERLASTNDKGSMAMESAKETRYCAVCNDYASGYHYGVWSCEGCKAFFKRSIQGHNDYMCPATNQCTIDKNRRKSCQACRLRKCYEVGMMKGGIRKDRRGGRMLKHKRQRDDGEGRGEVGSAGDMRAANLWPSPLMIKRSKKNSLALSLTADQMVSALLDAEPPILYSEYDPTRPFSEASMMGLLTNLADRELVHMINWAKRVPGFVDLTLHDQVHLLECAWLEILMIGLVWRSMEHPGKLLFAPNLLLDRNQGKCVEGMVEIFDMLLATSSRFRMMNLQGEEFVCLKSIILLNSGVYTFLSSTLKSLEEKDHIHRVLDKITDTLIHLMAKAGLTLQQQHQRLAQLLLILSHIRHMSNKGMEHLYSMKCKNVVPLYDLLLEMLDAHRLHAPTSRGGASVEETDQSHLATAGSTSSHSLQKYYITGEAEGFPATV", "assay": "Induction of ERalpha degradation in human MCF7 cells assessed as decrease in ERalpha protein level after 4 hrs by InCell Western assay", "format": "cell-based"}, "[2]": {"tested_on": "MCF7", "assay": "Antiproliferative activity against human MCF7 cells after 5 days by CellTiter-Glo assay", "settings": "MCF7, 120 h"}, "[3]": {"tested_on": "Rattus norvegicus", "assay": "In vivo agonist activity at ERalpha in CD-IGS rat assessed as increase in uterine weight at 60 mg/kg, po for 3 consecutive days measured at 24 hrs post last dose", "format": "functional, organism-based"}, "[4]": {"assay": "AUC in mouse at 10 mg/kg, po", "format": "ADME, organism-based", "settings": "in vivo"}, "[5]": {"assay": "AUC (0 to 24 hrs) in nude mouse xenografted with tamoxifen-resistant human MCF7 cells at 100 mg/kg, po daily for 28 days measured on day 28 post last dose", "format": "ADME, organism-based", "parameters": "time < 24 hr, dose 100 mg/kg, route oral", "settings": "in vivo", "in_short": "(§1)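 Tamoxifen-resistant MCF-7 xenograft mice carrying subcutaneous 0.72 mg estradiol pellets. Plasma pharmacokinetics sampled on day 28 of the study, at take-down.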"}, "[6]": {"assay": "Unbound Cmax in nude mouse xenografted with tamoxifen-resistant human MCF7 cells at 100 mg/kg, po daily for 28 days measured on day 28 post last dose", "format": "ADME, organism-based", "settings": "in vivo, 672 h", "in_short": "as §1"}, "[7]": {"tested_on": "Mus musculus", "assay": "In vivo induction of ERalpha degradation in tumor of nude mouse xenografted with tamoxifen-resistant human MCF7 cells at 100 mg/kg, po daily for 28 days measured on day 28 post last dose", "format": "functional, organism-based", "in_short": "(§2)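 Tamoxifen-resistant MCF-7 tumours grown subcutaneously in mice, with estradiol supplied from subcutaneous 0.72 mg estradiol pellets.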"}, "[8]": {"assay": "Unbound fraction in mouse plasma", "format": "ADME, cell-free"}, "[9]": {"assay": "Oral bioavailability in rat at 10 mg/kg daily for 3 days measured on day 3 post last dose", "format": "ADME, organism-based", "settings": "in vivo"}, "[10]": {"assay": "Unbound AUC (0 to 24 hrs) in nude mouse xenografted with tamoxifen-resistant human MCF7 cells at 100 mg/kg, po daily for 28 days measured on day 28 post last dose", "format": "ADME, organism-based", "settings": "in vivo", "in_short": "as §1"}, "[11]": {"tested_on": "MCF7", "assay": "Antitumor activity against tamoxifen-resistant human MCF7 cells xenografted in nude mouse at 100 mg/kg, po daily for 28 days", "format": "functional, organism-based", "in_short": "as §2"}, "[12]": {"assay": "Cmax in nude mouse xenografted with tamoxifen-resistant human MCF7 cells at 100 mg/kg, po daily for 28 days measured on day 28 post last dose", "format": "ADME, organism-based", "parameters": "dose 100 mg/kg, route oral", "settings": "in vivo", "in_short": "as §1"}, "[13]": {"assay": "Clearance in rat at 10 mg/kg, po daily for 3 days measured on day 3 post last dose", "format": "ADME, organism-based", "settings": "in vivo"}, "[14]": {"assay": "AUC in rat at 10 mg/kg, po daily for 3 days measured on day 3 post last dose", "format": "ADME, organism-based", "settings": "in vivo"}, "[15]": {"tested_on": "Rattus norvegicus", "assay": "In vivo inverse agonist activity at ERalpha in CD-IGS rat assessed as decrease in uterine weight at 10 mg/kg, po for 3 consecutive days measured at 24 hrs post last dose", "format": "functional, organism-based", "in_short": "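Rat uterine wet weight assay run in agonist mode, with no ethynyl estradiol added. Oral dosing at 10 mg/kg for 3 days. Uterine weights compared with those of vehicle-treated animals.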"}}, "note": "Activity calls are given as the source filed them. The calls are words filed in the database; no cut-off is given here.", "data": [{"smiles": "CC1=C(c2ccc(C#N)cc2)C(c2ccc(OCCN3CC(CF)C3)cc2)Oc2ccc(O)cc21", "note": "(centres undefined)", "values": [{"measurement": "IC50", "setting": "[1]", "result": 0.2, "unit": "nM"}, {"measurement": "IC50", "setting": "[2]", "result": 0.3, "unit": "nM"}]}, {"smiles": "CC/C(=C(\\c1ccccc1)c1ccc(OCCN(C)C)cc1)c1ccccc1", "values": [{"measurement": "Activity", "setting": "[3]", "result": "Active"}]}, {"smiles": "COC[C@@H]1CCN(CCOc2ccc(C3Oc4ccc(O)cc4C(C)=C3c3cccc(O)c3)cc2)C1", "note": "(some centres undefined)", "values": [{"measurement": "IC50", "setting": "[1]", "result": 0.3, "unit": "nM"}, {"measurement": "IC50", "setting": "[2]", "result": 0.4, "unit": "nM"}]}, {"smiles": "CC1=C(c2cccc(O)c2)C(c2ccc(OCCN3CC[C@@H](C#N)C3)cc2)Oc2ccc(O)cc21", "note": "(some centres undefined)", "values": [{"measurement": "IC50", "setting": "[1]", "result": 0.8, "unit": "nM"}, {"measurement": "IC50", "setting": "[2]", "result": 3.6, "unit": "nM"}]}, {"smiles": "CC1=C(c2cccc(O)c2)C(c2ccc(OCCN3CC[C@@H](CF)C3)cc2)Oc2ccc(O)cc21", "note": "(some centres undefined)", "values": [{"measurement": "AUC", "setting": "[4]", "result": 40, "unit": "ng·h/mL"}, {"measurement": "IC50", "setting": "[1]", "result": 0.1, "unit": "nM"}, {"measurement": "IC50", "setting": "[2]", "result": 0.2, "unit": "nM"}]}, {"smiles": "CC1=C(c2cccc(O)c2)C(c2ccc(OCCN3CC(CF)C3)cc2)Oc2ccc(O)cc21", "note": "(centres undefined)", "values": [{"measurement": "AUC", "setting": "[4]", "result": 160, "unit": "ng·h/mL"}, {"measurement": "IC50", "setting": "[2]", "result": 0.2, "unit": "nM"}]}, {"smiles": "CC1=C(c2cccc(O)c2)C(c2ccc(OC[C@H](C)N3CC(CF)C3)cc2)Oc2ccc(O)cc21", "note": "(some centres undefined)", "values": [{"measurement": "IC50", "setting": "[1]", "result": 0.2, "unit": "nM"}, {"measurement": "IC50", "setting": "[2]", "result": 0.3, "unit": "nM"}]}, {"smiles": "CC1=C(c2cccc(O)c2)C(c2ccc(OCCN3CCC[C@H]3CF)cc2)Oc2ccc(O)cc21", "note": "(some centres undefined)", "values": [{"measurement": "IC50", "setting": "[1]", "result": 0.2, "unit": "nM"}, {"measurement": "IC50", "setting": "[2]", "result": 1.4, "unit": "nM"}]}, {"smiles": "CC1=C(c2cccc(O)c2)[C@H](c2ccc(OC[C@H](C)N3CC[C@@H](C)C3)cc2)Oc2ccc(O)cc21", "values": [{"measurement": "AUC at 24 h", "setting": "[5]", "result": 12000, "unit": "ng·h/mL"}, {"measurement": "fCmax", "setting": "[6]", "result": 0.021, "unit": "µg/mL"}, {"measurement": "Activity", "setting": "[7]", "result": "Active"}, {"measurement": "Fu", "setting": "[8]", "result": 1.6, "unit": "%"}, {"measurement": "bioavailability", "setting": "[9]", "result": "< 15", "unit": "%"}, {"measurement": "fAUC", "setting": "[10]", "result": 190, "unit": "ng·h/mL"}, {"measurement": "Activity", "setting": "[11]", "result": "inactive"}, {"measurement": "Cmax", "setting": "[12]", "result": 1300, "unit": "ng/mL"}, {"measurement": "CL/F", "setting": "[13]", "result": "> 60", "unit": "mL/min/kg"}]}, {"smiles": "CC1=C(c2cccc(O)c2)C(c2ccc(OCCN3CC[C@@H](C(F)F)C3)cc2)Oc2ccc(O)cc21", "note": "(some centres undefined)", "values": [{"measurement": "IC50", "setting": "[1]", "result": 0.2, "unit": "nM"}, {"measurement": "IC50", "setting": "[2]", "result": 0.4, "unit": "nM"}]}, {"smiles": "CC1=C(c2ccc(F)cc2)[C@H](c2ccc(OCCN3CC(CF)C3)cc2)Oc2ccc(O)cc21", "values": [{"measurement": "AUC at 24 h", "setting": "[5]", "result": 21000, "unit": "ng·h/mL"}, {"measurement": "fCmax", "setting": "[6]", "result": 0.009, "unit": "µg/mL"}, {"measurement": "Activity", "setting": "[7]", "result": "Active"}, {"measurement": "Fu", "setting": "[8]", "result": 0.4, "unit": "%"}, {"measurement": "AUC at 72 h", "setting": "[14]", "result": 1900, "unit": "ng·h/mL"}, {"measurement": "bioavailability", "setting": "[9]", "result": 42, "unit": "%"}, {"measurement": "fAUC", "setting": "[10]", "result": 80, "unit": "ng·h/mL"}, {"measurement": "Activity", "setting": "[15]", "result": "Active"}, {"measurement": "IC50", "setting": "[2]", "result": 0.2, "unit": "nM"}, {"measurement": "Activity", "setting": "[11]", "result": "Active"}, {"measurement": "Cmax", "setting": "[12]", "result": 2300, "unit": "ng/mL"}, {"measurement": "CL/F", "setting": "[13]", "result": 36, "unit": "mL/min/kg"}]}]}
